Screens as filed in PubChem.
Rpn11 inh: Rpn11 (human) deubiquitinase inhibition. O00487. human 26S proteasome, Ub4-pepOG fluorescence polarization; 20S core pre-blocked with epoxomicin. inhibition, % at 20 µM. 0.59% of 360,000 active. AID 588493;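 active = inhibition at 20 µM, scaled to each plate's controls, above about 33%, limit read from the data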
UCH37 DUB inh: blocks the human deubiquitinase UCH37 | inhibition, % (concentration not given with the values) | 0.33% of 330,000 active | AID 588478 | purified proteasome/UCH37, Ub-AMC cleavage fluorescence;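 active = mean inhibition over replicate wells above about 20%, limit read from the data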;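 also: 0% = compound-free wells with enzyme and 100% = wells lacking proteasome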
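System: Proteasome-associated human UCH37 deubiquitinase; Input: 0.15 nM proteasome in added enzyme buffer; Also added: Ub-AMC substrate from 1 µM stock; Incubation: 30 min compound-proteasome preincubation then 25 min substrate reaction, room temperature; Detection: fluorescence, ex 355 nm, em 460 nm; Read-out: % inhibition of Ub-AMC cleavage fluorescence; Benchmarks: no-proteasome and no-compound wells.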
PLC-beta3 inh: PLC-beta3 (human) inhibition, primary screen. Purified PLC-beta3, fluorogenic substrate, fluorescence. inhibition, % at 12.2 µM. 0.18% of 370,000 active. AID 720704; in the data active = inhibition above about 11%;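 also: 0% = median of compound wells on plate and 100% = full blocker control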
PLC-gamma1 inh: blocks human PLC-gamma1 enzyme activity; P19174; purified PLC-gamma1, fluorogenic substrate, fluorescence; inhibition, % at 12.2 µM; 0.84% of 370,000 active; in the data active = inhibition above about 9.5%
Rpn11 inh conf: Rpn11 inhibition confirmation, single concentration; purified human 26S proteasome, Ub4-pepOG fluorescence polarization; proteasome pretreated with epoxomicin; shares compounds with Rpn11 inh; inhibition, % at 20 µM; AID 602318; 29% of 1,900 active
MMP-2 inh: MMP-2 (human) inhibition counter-screen; shares compounds with Rpn11 inh; recombinant MMP-2, FRET peptide cleavage fluorescence; inhibition, % at 20 µM; 4% of 1,900 active; AID 602330;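 also: human MMP-2 activated beforehand with APMA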
Thrombin FP: blocks bovine thrombin, flagging nonselective RPN11 hits. 13% of 1,900 active. shares compounds with Rpn11 inh. bovine thrombin cleavage of Ub4-pepOG, fluorescence polarization. inhibition, % at 20 µM. AID 602333;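 active = mean inhibition at least 40% at 20 µM, or signal 3 deviations below plate average, so some actives read negative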;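 also: plate controls were thrombin with DMSO for no effect and buffer wells lacking thrombin for full effect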
An asterisk follows results filed as active; i = inactive; . = no result shown; + = active, no number. Compounds with a hit are over-represented: about 1.7% of the library has one in this group of screens. Rule as the data show it, unless noted: active = inhibition above about 40%; inactive = the rest.

SMILES | Rpn11 inh | UCH37 DUB inh | PLC-beta3 inh | PLC-gamma1 inh | Rpn11 inh conf | MMP-2 inh | Thrombin FP
CON=Cc1cccn1-c1nccc(OC)c1C#N | . | -2.0 | . | . | . | . | .
COc1cccc(C=NNC(=O)c2cccc([N+](=O)[O-])c2)c1OS(=O)(=O)c1ccc(C)cc1 | . | 2.4 | . | . | . | . | .
CCC(C)N1C(=O)/C(=C/c2c(NCCCOC(C)C)nc3c(C)cccn3c2=O)SC1=S (stereo not drawn) | 7.0 | 9.0 | -13.4 | -9.9 | . | . | .
CCOc1cccc2sc(NC(=O)c3ccc(Br)s3)nc12 | 54.3* | -40.5 | -20.2 | -17.6 | -1.1 | 7.7 | -4.2
O=C(c1ncn(Cc2ccccc2)c1C(=O)N1CCN(c2ccccc2)CC1)N1CCN(c2ccccc2)CC1 | 0.1 | 1.3 | -1.5 | -2.2 | . | . | .
CC(=NNC(=O)C(=O)Nc1cccc(Cl)c1C)c1ccncc1 | . | -0.3 | . | . | . | . | .
Nc1ccc(N=Nc2ccc(N)cc2)cc1 | 20.6 | 17.4 | -5.7 | 1.2 | . | . | .
Cc1c(OCC(N)=O)ccc2c(-c3ccccc3)cc(=O)oc12 | 58.1* | -133.1 | -30.6 | -16.5 | 47.3* | -25.2 | 2.9
O=C(CCc1ccccc1)NN=Cc1cccc(O)c1 | . | 2.5 | . | . | . | . | .
Cc1cnc(C(=O)N2CCc3c([nH]c4ccccc34)C2c2ccc(F)cc2)cn1 (stereo not drawn) | -6.0 | 1.8 | -0.2 | 0.2 | . | . | .
O=C(c1ccc(CSc2nc3ccncc3[nH]2)cc1)N1CCCCCC1 | -1.6 | 3.6 | -4.0 | 1.6 | . | . | .
CCCCCCCCCCCC1N=C(N)NC(CCCO)=C1C(=O)OC (stereo not drawn) | 85.9* | . | -10.3 | 5.8 | 49.3* | -27.8 | -34.7
Cc1cc(/C=C2\SC(=S)NC2=O)c(C)n1-c1ccccc1 | 109.1* | 3.5 | -23.2 | -8.7 | 76.6* | 27.8 | 59.7*
Nc1nnnn1CC(=O)NN=Cc1cc([N+](=O)[O-])ccc1O | . | 6.6 | . | . | . | . | .
CCNc1ccc(Br)cc(C(=O)/C=C/c2ccc3c(c2)OCO3)c1=O | 70.6* | 4.2 | -96.7 | -79.7 | 20.3 | 8.8 | 1.3
COc1cc2c(C#CCO)c(-c3ccc(C#N)cc3)oc(=O)c2cc1OC | 56.0* | -16.3 | -247.7 | -159.5 | 18.6 | -30.0 | 4.3
CC1CCCN(S(=O)(=O)c2ccc(Br)s2)C1 (stereo not drawn) | 46.0* | 0.0 | 0.7 | -1.5 | 8.1 | -34.0 | 6.4
O=C(NN=Cc1ccc(Cl)c([N+](=O)[O-])c1)c1ccc2c(c1)OCCO2 | . | 3.7 | . | . | . | . | .
COc1ccc(OCCNC(=O)c2ccc(C)cc2)cc1 | 40.0* | -0.2 | -7.5 | -0.5 | -15.8 | 3.2 | -25.9
CCOC(=O)C1=C(C)N=c2sc(=Cc3cccc([N+](=O)[O-])c3O)c(=O)n2C1c1ccccc1 (stereo not drawn) | . | 12.7 | . | . | . | . | .
Cc1cc(OCC(=O)ON=C(N)c2ccccc2)ccc1Br | . | 0.0 | . | . | . | . | .
CC(=O)N(/N=C1\Sc2ccccc2C1=O)c1ccccc1C | 38.6* | . | -6.3 | -5.8 | 4.8 | -44.2 | 9.0
O=C(NCc1ccco1)c1cccc(N2CCCC2=O)c1 | + | 1.7 | 1.8 | 5.4 | -12.8 | -34.6 | -14.3
COc1ccc(C(=O)C(C=NO)=NNc2ccc(F)cc2)cc1 | . | 6.9 | . | . | . | . | .
O=C(N/N=C/c1ccc(-c2ccc([N+](=O)[O-])cc2)o1)c1cccnc1 | 84.8* | . | -117.3 | -74.3 | 48.8* | -15.1 | -17.0
SMILES | Rpn11 inh | UCH37 DUB inh | PLC-beta3 inh | PLC-gamma1 inh | Rpn11 inh conf | MMP-2 inh | Thrombin FP
Cc1cc(/C=C2\SC(=S)NC2=O)cc(C)c1O | 124.4* | 6.9 | -25.5 | -14.1 | 26.0 | 7.9 | 18.8
CC(=O)Nc1sc(C)c(C)c1C(=O)OCCOc1ccccc1 | 34.3* | -1.1 | -10.8 | -0.1 | -5.4 | -30.6 | -16.6
O=C(O)CN1C(=O)/C(=C\c2cn(-c3ccccc3)nc2-c2ccccc2)SC1=S | -6.5 | . | . | . | . | . | .
NC(=NOC(=O)c1ccc(Br)cc1)c1cccc([N+](=O)[O-])c1 | . | -0.5 | . | . | . | . | .
Cc1ccc2occ(C=NNC(=O)c3ccc(Cl)cc3)c(=O)c2c1 | . | 0.1 | . | . | . | . | .
O=C(NCc1ccco1)C1CCCCN1S(=O)(=O)c1ccc(F)cc1 (stereo not drawn) | + | -0.2 | -1.2 | -0.6 | -6.6 | -2.8 | -7.1
Cc1c2c(nc3ccccc13)CCC(C)C2 (stereo not drawn) | -3.5 | 3.7 | -0.1 | 1.1 | . | . | .
CCCCn1c(=O)n(CC(=O)Nc2c(CC)cccc2CC)c(=O)c2c1nc(CO)n2CCC | 2.1 | 2.9 | 3.7 | 1.8 | . | . | .
COc1ccc(C)cc1Nc1nc(-c2c[nH]c3ccccc23)cs1 | 41.7* | -7.3 | -44.9 | -39.1 | 7.7 | 27.9 | 0.5
Cc1ccc(C)c(SCC(=O)OC/C(O)=C(\C#N)c2nc3ccccc3[nH]2)c1 | 22.3 | -10.7 | -100.2 | -87.0 | . | . | .
CC(C)CCOc1ccc(/C=N/N2C(=O)CSC2=S)cc1 | 38.8* | . | -13.6 | -4.1 | -10.7 | 32.2 | -9.4
COc1cc(/C=C2/C(=O)NN(c3ccccc3)C2=O)cc(Br)c1O | 48.1* | 17.2 | -5.3 | 5.1 | 55.0* | 13.2 | 51.9*
COc1c(C=NNC(=O)[C@H]2C[C@@H]2c2ccccc2)c(CCN(C)C(C)=O)cc2c1OCO2 | . | 7.6 | . | . | . | . | .
Cc1nn(C)c(C)c1C=NO | . | -0.6 | . | . | . | . | .
O=C(NN=Cc1ccc([N+](=O)[O-])o1)c1cccc(S(=O)(=O)N2CCOCC2)c1 | . | 10.6 | . | . | . | . | .
O=C(Nc1ccc2c(c1)CCC2)c1cc(S(=O)(=O)N2CCN(c3ccccc3)CC2)ccc1Cl | 64.0* | 5.9 | -3.1 | 0.3 | 41.2* | 13.8 | -50.3
COc1ccc2[nH]c3c(=O)n(/N=C/c4ccc(OC)c(CN5CCCC5)c4)c(C)nc3c2c1 | 91.2* | . | -86.7 | -61.7 | 90.1* | -53.9 | -4.2
COc1ccc(S(=O)(=O)N2CCCC(C(=O)Nc3ccc(OC)c(OC)c3)C2)cc1 (stereo not drawn) | -4.2 | 4.5 | 1.5 | 0.6 | . | . | .
COc1nc(-c2ccccc2)ccc1-c1noc(-c2cccs2)n1 | 46.0* | -31.8 | -13.1 | -9.3 | 27.8 | -24.0 | 22.4
COc1ccc(S(=O)(=O)NN=Cc2ccc([N+](=O)[O-])o2)c(OC)c1 | . | 0.7 | . | . | . | . | .
CC(C)Cn1c2c(c(O)c(C(=O)Nn3c(Cc4ccccc4)nc4ccccc4c3=O)c1=O)CCCC2 | -12.2 | -1.4 | -0.5 | -1.4 | . | . | .
CCOC1=C2CN(S(=O)(=O)c3ccc(C)cc3)[C@H](c3ccccc3)C[C@@H]2N(S(C)(=O)=O)[C@H](c2ccccc2)C1 | 47.8* | . | -1.0 | 0.7 | 28.3 | -11.0 | 19.3
COc1ccc(CNCCc2ccc(Cl)cc2)cc1OCc1ccccc1 | -3.5 | -0.8 | . | . | . | . | .
COC(=O)c1sc(NC(=O)/C=C/c2ccccc2Cl)nc1C | 55.4* | -69.1 | -6.8 | -0.5 | 1.4 | -5.6 | -12.2
Cc1cc(=O)[nH]c(N/N=C/c2c(O)n(-c3ccccc3)c(=O)c3ccccc23)n1 | 65.9* | 11.8 | -89.0 | -78.4 | 43.2* | -59.0 | 13.1
